Consider one compound from ChEMBL document CHEMBL1124054, “Synthesis and biological activity of ketomethylene-containing nonapeptide analogues of snake venom angiotensin converting enzyme inhibitors” (J Med Chem, 1988).

Each structure is given as a SMILES string. Starred links: 1 amine or outer side, 2 acyl side, 3 side chain; linkers in the order of their positions; H or OH if unused. Non-standard residues stand in square brackets, D forms with d. Residues, ends and D or L forms follow the SMILES beside them. *: point of attachment. X2 = O=C(CCC(=O)[*:2])[C@H](Cc1ccccc1)N[*:1]; X1 = O=C(CCC(=O)[*:2])[C@@H]1CCCN1[*:1]; Cyclobutanecarbonyl = O=C(C1CCC1)*

In data set [1] the test system is Rattus norvegicus. Put plainly: Inhibition of angiotensin I induced blood pressure in normotensive anesthetized rats at 1 ug/kg (i.v.) for 5 min. In kind it is functional. In a few lines:
(§1)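 Male Sprague-Dawley normotensive rats (290-540 g), pentobarbital-anesthetized (50 mg/kg ip), intubated. Jugular vein cannulated for iv dosing and carotid artery for blood pressure. Control pressor response to angiotensin I (175 ng/kg iv) taken after vehicle (1 mL/kg). Compound given iv in distilled water or 5% sodium bicarbonate. Angiotensin I challenge repeated at 1.5 to 75 min, rise in pressure compared with control.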

Data set [2] is filed under the species Rattus norvegicus. Put plainly: Time required for 100% degradation in rat intestinal homogenate. Type of data set: ADME. In a few lines:
(§2)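 Rat small intestine was taken immediately after sacrifice and minced in Krebs Ringer (10 mL/g). Peptide (0.2–0.5 μmol) mixed with homogenate (1.0 mL per μmol), shaken at 37 °C. Degradation followed by TLC.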

Data set [3] in a line: Time required for degradation by pepsin (none). Type of data set: ADME.
For data set [4], the system named is Rattus norvegicus. Description: Inhibition of angiotensin I induced blood pressure in normotensive anesthetized rats at 30 ug/kg (i.v.) for 30 min. In kind it is functional. In a few lines: as §1
The test system of data set [5] is Rattus norvegicus. Description: Inhibition of angiotensin I induced blood pressure in normotensive anesthetized rats at 30 ug/kg (i.v.) for 1.5 min. In kind it is functional. The essentials: as §1
Data set [6] relates to Rattus norvegicus. Put plainly: Inhibition of angiotensin I induced blood pressure in normotensive anesthetized rats at 1 ug/kg (i.v.) for 1.5 min. In kind it is functional. The essentials:
as §1

The next data set concerns chymotrypsin. Description: Time required for 50% degradation by chymotrypsin. Type of data set: ADME. As to conditions: read-out: Time (converted). In a few lines: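 Peptide (0.5–1.0 μmol) in 0.1 M Tris, pH 7.8, stirred at room temperature with chymotrypsin (37 units dissolved in 50 mL cold 0.001 N HCl; 0.050 mL per μmol peptide). Degradation followed over time by TLC.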

Data set [7] has as its system Rattus norvegicus. Put plainly: Inhibition of angiotensin I induced blood pressure in normotensive anesthetized rats at 10 ug/kg (i.v.) for 60 min. Type of data set: functional. The essentials: as §1
The test system of data set [8] is Rattus norvegicus. Put plainly: Inhibition of angiotensin I induced blood pressure in normotensive anesthetized rats at 30 ug/kg (i.v.) for 60 min. Type of data set: functional. In a few lines:
as §1

The test system of data set [9] is Rattus norvegicus. Put plainly: Inhibition of angiotensin I induced blood pressure in normotensive anesthetized rats at 30 ug/kg (i.v.) for 75 min. Type of data set: functional. The essentials: as §1
Data set [10] concerns Rattus norvegicus. Description: Inhibition of angiotensin I induced blood pressure in normotensive anesthetized rats at 10 ug/kg (i.v.) for 10 min. Type of data set: functional. In a few lines:
as §1

The nature of data set [11]: Time required for 100% degradation by trypsin. In kind it is ADME.
For data set [12], the system named is Rattus norvegicus. Description: Inhibition of angiotensin I induced blood pressure in normotensive anesthetized rats at 1 ug/kg (i.v.) for 30 min. Type of data set: functional. The essentials:
as §1

Data set [13] deals with Rattus norvegicus. Description: Inhibition of angiotensin I induced blood pressure in normotensive anesthetized rats at 10 ug/kg (i.v.) for 30 min. In kind it is functional. In a few lines:
as §1

Data set [14] relates to Rattus norvegicus. Description: Inhibition of angiotensin I induced blood pressure in normotensive anesthetized rats at 1 ug/kg (i.v.) for 60 min. In kind it is functional. In a few lines: as §1
Data set [15] concerns Rattus norvegicus. Put plainly: Inhibition of angiotensin I induced blood pressure in normotensive anesthetized rats at 10 ug/kg (i.v.) for 5 min. Type of data set: functional. The essentials:
as §1

Data set [16] in a line: Time required for 50% degradation in rat intestinal homogenate. In kind it is ADME. As to conditions: read-out: Time (converted). The essentials: as §2
The subject of data set [17] is Rattus norvegicus. Description: Inhibition of angiotensin I induced blood pressure in normotensive anesthetized rats at 30 ug/kg (i.v.) for 10 min. In kind it is functional. In a few lines:
as §1

For data set [18], the system named is Rattus norvegicus. Description: Inhibition of angiotensin I induced blood pressure in normotensive anesthetized rats at 1 ug/kg (i.v.) for 10 min. Type of data set: functional. In a few lines:
as §1

Data set [19] deals with Rattus norvegicus. Description: Inhibition of angiotensin I induced blood pressure in normotensive anesthetized rats at 30 ug/kg (i.v.) for 5 min. In kind it is functional. In a few lines:
as §1

In a further data set the test system is trypsin. Put plainly: Time required for 50% degradation by trypsin. In kind it is ADME. As to conditions: read-out: Time.
Data set [20] deals with Angiotensin-converting enzyme (Oryctolagus cuniculus) (UniProt P12822). Description: Inhibition of Angiotensin I converting enzyme from rabbit lung. As to conditions: read-out: I50.
In data set [21] the test system is Rattus norvegicus. Put plainly: Inhibition of angiotensin I induced blood pressure in normotensive anesthetized rats at 10 ug/kg (i.v.) for 1.5 min. In kind it is functional. The essentials:
as §1

Consider `NCCCC[C@H](NC(=O)[C@@H]1CCCN1C(=O)CCC(=O)[C@@H]1CCCN1C(=O)[C@H](Cc1ccc(O)cc1)NC(=O)C1CCC1)C(=O)N[C@@H](Cc1ccccc1)C(=O)CCC(=O)N1CCC[C@H]1C(=O)O` (Cyclobutanecarbonyl-Y[X1]PK[X2]P-OH), for which the Inhibition over time worked out at 0% with Rattus norvegicus [1]; 17.3% in the data set with Rattus norvegicus [4]; 79.5% in the data set on Rattus norvegicus [5]; 24.3% in the data set with Rattus norvegicus [6]; 0% with Rattus norvegicus [7]; 15.3% in the data set with Rattus norvegicus [8]. Further, the Inhibition over time in the data set with Rattus norvegicus [9] was 12.5%; in the data set with Rattus norvegicus [10], 14.5%; in the data set on Rattus norvegicus [12], 0%; in the data set with Rattus norvegicus [13], 7.8%; in the data set on Rattus norvegicus [14], 0%; with Rattus norvegicus [15], 23.5%. The Inhibition over time in the data set on Rattus norvegicus [17] amounted to 31.5%; with Rattus norvegicus [18], 0%; in the data set on Rattus norvegicus [19], 45%; with Rattus norvegicus [21] it was 39.5%. In addition, the figures for the Time (in the data set filed under Rattus norvegicus [2]; in data set [3]; in [11]) were 5 h, 20 h and 1 h, respectively. The half-life is 22 h with chymotrypsin, 1 h in [16] and 5 min in the data set with trypsin. Moreover, the IC50 in data set [20] was 3.4 nM.
